Source: PubChem BioAssay
Only some compounds are listed: those with a hit (about 6.6% of all), similar ones and a draw of the others.
PostGolgi ctrl = inhibits growth of the yeast control strain; inhibition, % at 10 µM; actives 5% (n = 98,000); efflux-deficient yeast background strain, growth absorbance A615, 16 h
Ecoli WT expand = growth inhibitors of E. coli BW25113 wild type; OD600 absorbance; growth inhibition, % at 100 µM; actives 0.15% (n = 98,000);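 active = growth inhibition above about 50% at one test dose, limit read from the data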;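 note: growth measured after 20 h incubation at 37 °C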
Her2 expr inh = inhibitors of human Her2 kinase expression | P04626 | SKBR-3 HER2 protein level, AlphaScreen, 18-24 h; stronger effect = lower value | HER2 level % of control, % at 10 µM | actives 0.69% (n = 65,000);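 active = HER2 level under 5% of the carrier-only control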;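 note: lower value means stronger loss of Her2 protein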
Target sequence (P04626 whole entry, looked up): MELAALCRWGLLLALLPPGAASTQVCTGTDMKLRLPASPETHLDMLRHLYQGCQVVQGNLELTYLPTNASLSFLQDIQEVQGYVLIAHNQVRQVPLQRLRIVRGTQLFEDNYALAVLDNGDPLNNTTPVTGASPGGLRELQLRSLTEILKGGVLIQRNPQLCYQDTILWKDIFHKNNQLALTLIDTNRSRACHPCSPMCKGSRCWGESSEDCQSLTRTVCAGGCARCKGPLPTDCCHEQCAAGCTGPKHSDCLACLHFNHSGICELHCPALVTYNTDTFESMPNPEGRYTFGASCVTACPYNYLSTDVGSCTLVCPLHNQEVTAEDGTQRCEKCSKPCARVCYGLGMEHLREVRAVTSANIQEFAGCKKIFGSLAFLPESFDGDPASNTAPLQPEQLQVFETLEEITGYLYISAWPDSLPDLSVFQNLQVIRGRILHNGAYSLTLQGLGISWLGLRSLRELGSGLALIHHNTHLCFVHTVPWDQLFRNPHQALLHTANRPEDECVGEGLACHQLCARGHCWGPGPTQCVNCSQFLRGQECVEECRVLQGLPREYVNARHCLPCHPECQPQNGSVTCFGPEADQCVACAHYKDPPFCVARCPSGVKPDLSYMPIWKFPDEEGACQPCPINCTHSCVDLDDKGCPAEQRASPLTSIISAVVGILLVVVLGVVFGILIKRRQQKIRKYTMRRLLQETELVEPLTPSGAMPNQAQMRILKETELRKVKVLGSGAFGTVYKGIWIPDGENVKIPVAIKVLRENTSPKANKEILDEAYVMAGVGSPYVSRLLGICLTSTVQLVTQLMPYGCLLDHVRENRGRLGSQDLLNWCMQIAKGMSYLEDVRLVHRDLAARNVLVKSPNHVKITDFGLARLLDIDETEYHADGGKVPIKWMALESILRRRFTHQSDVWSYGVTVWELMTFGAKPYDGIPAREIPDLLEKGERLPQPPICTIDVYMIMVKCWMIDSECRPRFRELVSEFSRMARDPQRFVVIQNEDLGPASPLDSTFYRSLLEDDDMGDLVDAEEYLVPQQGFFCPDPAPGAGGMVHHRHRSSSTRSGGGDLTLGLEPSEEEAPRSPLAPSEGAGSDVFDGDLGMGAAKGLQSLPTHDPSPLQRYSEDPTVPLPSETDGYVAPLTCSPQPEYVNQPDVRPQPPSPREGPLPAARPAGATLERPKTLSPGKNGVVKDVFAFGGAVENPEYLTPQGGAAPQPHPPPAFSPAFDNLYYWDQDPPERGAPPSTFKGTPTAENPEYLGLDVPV
Ecoli tolC = E. coli tolC mutant growth inhibition; actives 2.2% (n = 65,000); E. coli BW25113 tolC mutant growth, OD615; growth inhibition, % at 10 µM (by protocol);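 active = growth inhibition at or above a cutoff equal to the mean over every tested compound plus 3 SD, cut at about 60% in these data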;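 note: growth measured after 20 h incubation at 37 °C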
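Doses: one dose of 10 µM final / Material: E. coli BW25113 ΔtolC::kan, tolC deletion mutant strain / Buffer or medium: LB with kanamycin 50 µg/mL / Evaluation: percent growth inhibition / Detection: optical density read at 615 nm / Incubation: 37 °C, 20 h exposure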
PostGolgi yeast = growth inhibition of a yeast mutant, post-Golgi transport screen; AID 739; actives 0.9% (n = 98,000); inhibition, % at 10 µM; post-Golgi transport phenotypic cell assay;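 note: yeast cells grown in 1536-well plates; yeast grown about 18 h at 30C before absorbance read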
Of the large screens only hits and unclear results are named; the others gave an inactive call. Cut-off read from the data, not from the text of the source, unless noted: active = inhibition above about 30%; inactive = the rest.

COc1ccc(OC)c(C(=O)CSc2nc3c(c(=O)n(C)c(=O)n3C)n2C(C)C)c1	none
CCCC(=O)Nc1ccc(NC(=O)Cc2ccccc2)cn1	none
Cc1ccc2cc(COC(=O)C3CCCO3)c(=O)[nH]c2c1 (configuration not stated)	none (no result: Her2 expr inh, Ecoli tolC)
COCCCNc1nc2ccccc2nc1NS(=O)(=O)c1cccs1	none
CCSc1nnc(NC(=O)c2ccc3c(c2)OCO3)s1	PostGolgi ctrl 41
O=C(CSc1cn(CCNC(=O)c2cccs2)c2ccccc12)NC1CCCC1	none (no result: Her2 expr inh, Ecoli tolC)
O=C(CCn1cccc1)NCCc1ccc(Cl)cc1	none
CCCC(=O)Nc1nc(C)c(-c2csc(Nc3ccc(Cl)cc3)n2)s1	PostGolgi ctrl 56 (no result: Her2 expr inh, Ecoli tolC)
O=C(CNC(=O)c1cccs1)NCC(=O)OCc1ccc(Cl)cc1	PostGolgi ctrl 32 (no result: Her2 expr inh, Ecoli tolC)
COC(=O)/C=C/S(=O)(=O)c1ccc(NC(C)=O)cc1	Her2 expr inh -20
CCOC(=O)C1CCN(Cc2cn[nH]c2-c2ccc(C)cc2)CC1	Ecoli tolC 91.7
CCCCCOC(=O)C1=C(C)Nc2nnnn2C1c1ccccc1Cl (configuration not stated)	PostGolgi ctrl 48, PostGolgi yeast 46 (no result: Her2 expr inh, Ecoli tolC)
Cc1[nH]n(-c2ccccc2)c(=S)c1C=Nc1cccc([N+](=O)[O-])c1	none (no result: Her2 expr inh, Ecoli tolC)
Cc1cccc(N(C(=O)c2csnn2)C(C(=O)NC(C)(C)C)c2cccs2)c1 (configuration not stated)	none (no result: Her2 expr inh, Ecoli tolC)
CC(Oc1ccc(F)cc1)C(=O)Nc1sc2c(c1C(=O)NCc1cccnc1)CCCC2 (configuration not stated)	PostGolgi ctrl 42 (no result: Her2 expr inh, Ecoli tolC)
NC(=O)c1sc2nc3c(c(-c4ccc(Cl)cc4)c2c1N)CCCC3	PostGolgi ctrl 35 (no result: Her2 expr inh, Ecoli tolC)
O=C1CCCC(O)=C1C=Nc1ccc(O)cc1	none
CC(C)CCn1c(=O)c2ccccc2c2ccccc2c1=O	none (no result: Her2 expr inh, Ecoli tolC)
CCOc1ccc2[nH]c3c(N4CCN(c5ccccn5)CC4)ncnc3c2c1	Ecoli tolC 66.2
CCOC(=O)c1ccc(N2C(=O)c3n[nH]c(C)c3C2c2ccc(OC)cc2)cc1 (configuration not stated)	none
O=C1/C(=C/c2ccccc2)Nc2ccccc21	none (no result: Her2 expr inh, Ecoli tolC)
CC1Cc2ccccc2N1c1ncnc2c1nnn2Cc1ccccc1 (configuration not stated)	PostGolgi ctrl 42
CCOc1ccc(C(=O)CSc2nnc(N)s2)cc1	none
O=C(Oc1ccc2c3c(c(=O)oc2c1)CCC3)c1ccco1	none (no result: Her2 expr inh, Ecoli tolC)
CCCN(Cc1cc2ccc(C)cc2[nH]c1=O)S(=O)(=O)c1ccccc1	PostGolgi ctrl 36 (no result: Her2 expr inh, Ecoli tolC)
O=C1NC(=S)SC1=C1CCCC1	PostGolgi ctrl 56 (no result: Her2 expr inh, Ecoli tolC)
CCOC(=O)C1CCN(c2cc(=O)n(Cc3ccc(F)cc3)c(=O)[nH]2)CC1	none
Clc1ccc(OCc2nn3c(C4CCCCC4)nnc3s2)cc1	PostGolgi ctrl 42, Ecoli tolC 97
CCOC(=O)Cn1c(-c2cccnc2Cl)nc2cc(Cl)c(Cl)cc21	PostGolgi ctrl 33 (no result: Her2 expr inh, Ecoli tolC)
Cc1ccc(CNC(=O)c2sc3nc4c(c(C(F)(F)F)c3c2N)CCC4)cc1	none (no result: Her2 expr inh, Ecoli tolC)
Oc1c(CN2CCN(c3ccccn3)CC2)cc(Cl)c2cccnc12	Ecoli WT expand 54, Ecoli tolC 98
O=C(Nc1sc2c(c1C(=O)NC1CC1)CCCCCC2)c1ccco1	PostGolgi ctrl 57
O=c1c2nnn(Cc3ccccc3)c2ncn1-c1ccccc1	PostGolgi ctrl 34
O=S(=O)(Nc1ccc(-c2nc3ccccc3o2)cc1)c1ccccc1	PostGolgi ctrl 39.2, Ecoli tolC 93.1
Cn1c(NCc2ccco2)nc2c1c(=O)n(Cc1ccc(Cl)cc1)c(=O)n2C	none
CCOc1ccccc1NC(=O)COn1nnc2ccccc21	none (no result: Her2 expr inh, Ecoli tolC)
COc1ccc(OC)c(NC(=O)c2nnn(Cc3ccc(Br)cc3F)c2N)c1	PostGolgi ctrl 31
C/C(=N\NC(=O)C1CC1c1ccccc1)c1cccs1 (configuration not stated)	none (no result: Her2 expr inh, Ecoli tolC)
C=CCN(CC=C)S(=O)(=O)c1ccc2nc(NC(=O)C(C)C)sc2c1	Ecoli tolC 100.0
CC1CCCCN1C(=O)CSc1ccc(-c2ccc(F)cc2)nn1 (configuration not stated)	PostGolgi ctrl 45
COC(=O)c1cc(NC(=O)Nc2cccc(Cl)c2)ccc1Cl	PostGolgi ctrl 41 (no result: Her2 expr inh, Ecoli tolC)
Cc1cccc(-c2cc3nc(C)cc(NCCCn4ccnc4)n3n2)c1	none (no result: Her2 expr inh, Ecoli tolC)
COc1ccc(Cn2c(CCC(=O)NCc3ccco3)nc3cccnc32)cc1	none
CCC(C)N(NC(C)=O)c1nc(Cl)nc(NC(C)C)n1 (configuration not stated)	none (no result: Her2 expr inh, Ecoli tolC)
O=S(=O)(NCCSCc1ccc(Cl)cc1Cl)c1ccc2c(c1)OCCO2	none (no result: Her2 expr inh, Ecoli tolC)
CC(C)OC(=O)c1nnn(-c2nonc2N)c1CSc1ccccn1	PostGolgi ctrl 37
Cc1ccc(NC(=O)CN(C)S(=O)(=O)c2cccc3nsnc23)cc1Cl	Ecoli tolC 74
Cc1cccc2c1NC(=O)C2(c1ccc(O)cc1)c1ccc(O)cc1	none (no result: Her2 expr inh, Ecoli tolC)
CC(C)NC(=O)c1ccc(OC2CSC2)cc1	none (no result: Her2 expr inh, Ecoli tolC)
CC(C)COc1ccc(C(=O)CCN2CCCCC2)cc1	PostGolgi ctrl 44.1
CC1CCN(C(=O)CSc2ccc3nnc(-c4ccccc4)n3n2)CC1	none (no result: PostGolgi ctrl, Ecoli WT expand, PostGolgi yeast)
O=C(CCn1c(=O)oc2ccccc21)NCCCN1CCCC1=O	none
Clc1ccc(Nc2ccc(-n3ccnc3)nn2)cc1Cl	PostGolgi ctrl 34.3 (no result: Her2 expr inh, Ecoli tolC)
Cc1ccc(OC(C)C(=O)Nc2ccc(S(=O)(=O)Nc3cc(C)on3)cc2)cc1 (configuration not stated)	PostGolgi ctrl 33 (no result: Her2 expr inh, Ecoli tolC)
Cc1cccc(Nc2nc(-c3ccccn3)cs2)n1	Her2 expr inh -21, Ecoli tolC 98
COc1ccccc1-c1cc(C(=O)Nc2c(F)cc(F)cc2Br)no1	none
OCCN1CCN(Cc2cc(Cl)c3cccnc3c2O)CC1	none (no result: Her2 expr inh, Ecoli tolC)
